Measured values: ChEMBL document CHEMBL4622923, “Discovery of 4-Phenylpiperidine-2-Carboxamide Analogues as Serotonin 5-HT2C Receptor-Positive Allosteric Modulators with Enhanced Drug-like Properties” (J Med Chem, 2020)
Calls of active or inactive are those of the source.

Columns and labels:
[1] = biological target: T1, 5-hydroxytryptamine receptor 2C (Homo sapiens) (UniProt P28335); assay: Positive allosteric modulation of human 5HT2CR expressed in CHO cells assessed as increase in 5-HT induced intracellular calcium release at 1 nM preincubated for 15 mins followed by 5-HT addition and measured at 1 secs interval for 360 secs by calcium 4 dye based FLIPR assay relative to 5-HT; type: functional, cell-based
T1 sequence (whole entry): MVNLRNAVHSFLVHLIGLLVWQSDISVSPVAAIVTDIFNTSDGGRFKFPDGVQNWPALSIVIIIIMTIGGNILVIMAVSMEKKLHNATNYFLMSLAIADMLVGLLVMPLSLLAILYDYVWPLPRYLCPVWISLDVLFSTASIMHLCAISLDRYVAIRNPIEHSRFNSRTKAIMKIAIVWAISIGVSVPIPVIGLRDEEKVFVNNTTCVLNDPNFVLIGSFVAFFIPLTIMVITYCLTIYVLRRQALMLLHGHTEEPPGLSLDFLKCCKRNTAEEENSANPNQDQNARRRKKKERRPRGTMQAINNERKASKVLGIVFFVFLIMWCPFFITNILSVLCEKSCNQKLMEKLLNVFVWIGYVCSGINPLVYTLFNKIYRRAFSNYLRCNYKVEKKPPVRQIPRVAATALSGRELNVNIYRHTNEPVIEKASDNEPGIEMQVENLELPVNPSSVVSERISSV
In short: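 CHO cells stably expressing human unedited (INI) 5-HT2C receptor, serum-starved 3 h, then loaded 60 min at 37 °C with Calcium 4 dye and 2.5 mM probenecid in HBSS (pH 7.4). Compound added 15 min before 5-HT (10 pM–10 μM). FLIPR read every 1 s for 360 s; peak height; Emax by 4-parameter fit, 4–6 biological replicates in triplicate, relative to 5-HT alone.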

[2] = biological target: T2, 5-hydroxytryptamine receptor 2C (Homo sapiens, UniProt P28335); assay: Agonist activity at human 5HT2CR expressed in CHO cells assessed as increase in intracellular calcium release at 1 nM incubated for 15 mins measured at 1 secs interval for 120 secs by calcium 4 dye based FLIPR assay relative to 5-HT; type: cell-based; conditions: 0.001 µM
T2 sequence (P28335 whole entry): T1 sequence (whole entry)
In short: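 h5-HT2CR (unedited INI isoform) stably expressed in CHO cells; cells plated ~24 h, serum-free medium 3 h, then Calcium 4 dye with 2.5 mM probenecid in Ca/Mg-free HBSS pH 7.4 for 60 min at 37°C plus 15 min at room temperature. Compound given alone, read for 15 min before 5-HT. Peak fluorescence is expressed relative to the 5-HT Emax. 4-6 biological replicates, each in triplicate.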

5-HT2A receptor = 5-HT2A receptor (Homo sapiens, UniProt P28223); assay: Positive allosteric modulation of human 5HT2AR expressed in CHO cells assessed as increase in 5-HT induced intracellular calcium release at 1 nM preincubated for 15 mins followed by 5-HT addition and measured at 1 secs interval for 360 secs by calcium 4 dye based FLIPR assay relative to 5-HT; type: cell-based; conditions: CHO cells expressing human 5HT2AR
In short: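 CHO cells stably expressing human 5-HT2AR, serum-starved 3 h, then loaded with Calcium 4 dye plus 2.5 mM probenecid in HBSS (no Ca/Mg, pH 7.4) for 60 min at 37°C and 15 min at room temperature. Test compound added 15 min before 5-HT (10 pM-10 μM). FLIPR fluorescence read every 1 s for 360 s after 5-HT. Emax from 4-parameter fit, normalized to 5-HT maximum.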

Rattus norvegicus [3] = assay: Neurobiological activity in ip dosed Sprague-Dawley rat assessed as increase in number of rat choosing drug associated lever treated 15 mins prior to test by drug discrimination test; type: functional
Rattus norvegicus [4] = assay: Neurobiological activity in Sprague-Dawley rat assessed as increase in number of rat choosing drug associated lever at 0.5 mg/kg, ip treated 15 mins prior to test by drug discrimination test relative to control; type: functional
In short: (§1)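 Male Sprague-Dawley rats (n = 13, 300–325 g) held at 80–90% free-feeding weight by water restriction. Trained to discriminate WAY163909 0.75 mg/kg ip from saline, 1 mL/kg, 15 min pretreatment. Two-lever, water-reinforced, FR20, 15 min sessions. Criterion ≥80% correct responding for 10 sessions. Test doses given ip 15 min pretest. Read-out: percentage of rats choosing the drug lever.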

Rattus norvegicus [5] = assay: Neurobiological activity in Sprague-Dawley rat assessed as increase in number of rat choosing drug associated lever at 0.75 mg/kg, ip treated 15 mins prior to test by drug discrimination test relative to control; type: functional; in short: as §1
Rattus norvegicus [6] = assay: Neurobiological activity in Sprague-Dawley rat assessed as increase in number of rat choosing drug associated lever at 0.625 mg/kg, ip treated 15 mins prior to test by drug discrimination test relative to control; type: functional; in short: as §1
Rattus norvegicus [7] = assay: Neurobiological activity in Sprague-Dawley rat assessed as increase in number of rat choosing drug associated lever at 1 mg/kg, ip treated 15 mins prior to test by drug discrimination test relative to control; type: functional; in short: as §1
Rattus norvegicus [8] = assay: Neurobiological activity in Sprague-Dawley rat assessed as increase in number of rat choosing drug associated lever at 0.25 to 0.625 mg/kg, ip treated 15 mins prior to test by drug discrimination test; type: functional, organism-based
In short: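 Male Sprague-Dawley rats (n=13), water-restricted to 80-90% free-feeding weight, trained in a two-lever water-reinforced task (FR 20) to discriminate 0.75 mg/kg WAY163909 ip from saline (1 mL/kg). Test drug given ip 15 min before the 15-min session. Read-out is the percentage of rats choosing the drug lever. ED50 is taken from log-probit analysis.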

Chain of 5-HT2A receptor (P28223 whole entry): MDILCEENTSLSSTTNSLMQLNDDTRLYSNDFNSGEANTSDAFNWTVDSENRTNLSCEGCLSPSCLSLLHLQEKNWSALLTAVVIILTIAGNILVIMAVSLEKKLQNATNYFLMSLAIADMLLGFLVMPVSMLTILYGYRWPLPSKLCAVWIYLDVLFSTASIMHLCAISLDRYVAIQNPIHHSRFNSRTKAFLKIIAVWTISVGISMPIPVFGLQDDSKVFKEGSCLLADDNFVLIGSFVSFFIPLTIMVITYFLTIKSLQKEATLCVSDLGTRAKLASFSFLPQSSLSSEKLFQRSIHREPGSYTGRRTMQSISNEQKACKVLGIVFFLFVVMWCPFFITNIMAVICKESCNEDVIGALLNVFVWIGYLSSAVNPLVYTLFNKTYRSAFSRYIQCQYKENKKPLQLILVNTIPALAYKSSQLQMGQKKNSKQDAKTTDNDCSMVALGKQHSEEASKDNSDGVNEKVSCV

| Structure (SMILES) | Emax [1] [%] | Activity [2] | further results |
| --- | --- | --- | --- |
| O=C(NC[C@H](O)CO)[C@@H]1C[C@H](CCc2ccccc2)CCN1 | 108 | Not Active | – |
| O=C(NC(CO)CO)[C@@H]1C[C@H](C2CCCCC2)CCN1 (racemic) | 119 | Not Active | – |
| O=C(NC(CO)CO)[C@@H]1C[C@H](c2ccccc2)CCN1 (racemic) | 119 | Not Active | Emax at 0.1 h, 0.001 µM (5-HT2A receptor): 99.3% |
| O=C(N[C@H](CO)[C@H](O)c1ccccc1)[C@@H]1C[C@H](CCc2ccccc2)CCN1 | 110 | Not Active | Emax at 0.1 h, 0.001 µM (5-HT2A receptor): 104% |
| Cc1ccc(CC[C@@H]2CCN[C@H](C(=O)N[C@H](CO)[C@H](O)c3ccccc3)C2)cc1 | 99.3 | Not Active | – |
| O=C(NCCCN1CCOCC1)[C@@H]1C[C@H](CCc2ccccc2)CCN1 (racemic) | 118 | Not Active | Emax at 0.1 h, 0.001 µM (5-HT2A receptor): 97.9% |
| O=C(NC[C@H](O)CO)[C@@H]1C[C@H](CCC2CCCCC2)CCN1 | 110 | Not Active | – |
| O=C(NC[C@H](O)CO)[C@@H]1C[C@H](C2CCCCC2)CCN1 (mixture of isomers) | 118 | Not Active | Emax at 0.1 h, 0.001 µM (5-HT2A receptor): 97.8% |
| CC(C)(C)c1ccc(CC[C@@H]2CCN[C@H](C(=O)N[C@H](CO)[C@H](O)c3ccccc3)C2)cc1 | 115 | Not Active | – |
| O=C(N[C@H](CO)[C@H](O)c1ccccc1)[C@H]1C[C@@H](c2ccccc2)CCN1 | 118 | Not Active | Emax at 0.1 h, 0.001 µM (5-HT2A receptor): 103% |
| O=C(N[C@H](CO)[C@H](O)c1ccccc1)[C@H]1C[C@@H](CCc2ccccc2)CCN1 | 109 | Not Active | – |
| c1cc2c3c(c1)[C@H]1CCC[C@H]1N3CCNC2 | – | – | ED50 (Rattus norvegicus [3]): 0.51 mg/kg; Activity (Rattus norvegicus [4]): 46%; Activity (Rattus norvegicus [5]): 92%; Activity (Rattus norvegicus [6]): 54%; Activity (Rattus norvegicus [7]): 100%; Activity (Rattus norvegicus [8]): Active |
| O=C(NCCCN1CCOCC1)[C@@H]1C[C@H](CCC2CCCCC2)CCN1 (racemic) | 118 | Not Active | Emax at 0.1 h, 0.001 µM (5-HT2A receptor): 97.2% |
| CC(C)(C)c1ccc(CC[C@H]2CCN[C@@H](C(=O)N[C@H](CO)[C@H](O)c3ccccc3)C2)cc1 | 107 | Not Active | – |
| O=C(NC(CO)CO)[C@@H]1C[C@H](CCC2CCCCC2)CCN1 (relative stereo) | 106 | Not Active | – |
| O=C(NCCN1CCOCC1)[C@@H]1C[C@H](C2CCCCC2)CCN1 (racemic) | 121 | Not Active | – |
| O=C(NCCN1CCOCC1)[C@@H]1C[C@H](c2ccccc2)CCN1 (racemic) | 114 | Not Active | – |
| CCCCCCCCCCC[C@@H]1CCN[C@H](C(=O)NCC(O)CO)C1 (relative stereo) | – | Not Active | – |
| O=C(NCCN1CCOCC1)[C@@H]1C[C@H](CCC2CCCCC2)CCN1 (racemic) | 110 | Not Active | – |
| O=C(NC(CO)CO)[C@@H]1C[C@H](CCc2ccccc2)CCN1 (relative stereo) | 101 | Not Active | – |
| O=C(N[C@H](CO)[C@H](O)c1ccccc1)[C@@H]1C[C@H](c2ccccc2)CCN1 | 103 | Not Active | – |
| O=C(NCCN1CCOCC1)[C@@H]1C[C@H](CCc2ccccc2)CCN1 (racemic) | 94.2 | Not Active | – |
| Cc1ccc(CC[C@H]2CCN[C@@H](C(=O)N[C@H](CO)[C@H](O)c3ccccc3)C2)cc1 | 98.9 | Not Active | – |
